Columns and labels:
[1] = test system: CAL-27; experiment: Potentiation of 0.316 uM cisplatin-induced cytotoxicity against human CAL27 cells assessed as decrease in cell viability by measuring combination index at 600 uM preincubated for 48 hrs followed by cisplatin treatment measured after 72 hrs by MTT assay; type: functional; conditions: in the assay text read “at 600 nM” for “at 600 uM”
How it was run: (§1)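 Cal27 and cisplatin-resistant Cal27CisR cells were preincubated with the HDAC inhibitor for 48 h, then given cisplatin in combination. Viability was read by MTT after 72 h. The combination index was computed by the Chou–Talalay method: CI > 1 is antagonism, CI = 1 is additive, and CI < 0.9 is synergism. Points with fraction affected below 0.20 were flagged.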

[2] = test system: CAL-27; experiment: Potentiation of 0.316 uM cisplatin-induced cytotoxicity against human CAL27 cells assessed as decrease in cell viability by measuring combination index at 800 uM preincubated for 48 hrs followed by cisplatin treatment measured after 72 hrs by MTT assay; type: functional; conditions: in the assay text read “at 800 nM” for “at 800 uM”; how it was run: as §1
[3] = test system: CAL-27; experiment: Potentiation of 2 uM cisplatin-induced cytotoxicity against human CAL27 cells assessed as decrease in cell viability by measuring combination index at 800 uM preincubated for 48 hrs followed by cisplatin treatment measured after 72 hrs by MTT assay; type: functional; conditions: in the assay text read “at 800 nM” for “at 800 uM”
How it was run: (§2)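 HDAC inhibitor was added 48 h before cisplatin, then cells were exposed to cisplatin for 72 h and viability was read by MTT assay. Combination index was computed by the Chou–Talalay method: CI > 1 is antagonism, CI = 1 additive, CI < 0.9 synergism. Points with fraction affected below 0.20 were flagged.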

[4] = biological target: T1, Histone deacetylase 1/6 (Homo sapiens) (UniProt Q13547+Q9UBN7); experiment: Inhibition of HDAC1/HDAC6 in human Cal27CisR cells assessed as potentiation of 3.16 uM cisplatin-induced cytotoxicity by measuring combination index at 500 nM preincubated for 48 hrs followed by cisplatin treatment measured after 72 hrs by MTT assay
T1 sequence (Q13547 whole entry, looked up): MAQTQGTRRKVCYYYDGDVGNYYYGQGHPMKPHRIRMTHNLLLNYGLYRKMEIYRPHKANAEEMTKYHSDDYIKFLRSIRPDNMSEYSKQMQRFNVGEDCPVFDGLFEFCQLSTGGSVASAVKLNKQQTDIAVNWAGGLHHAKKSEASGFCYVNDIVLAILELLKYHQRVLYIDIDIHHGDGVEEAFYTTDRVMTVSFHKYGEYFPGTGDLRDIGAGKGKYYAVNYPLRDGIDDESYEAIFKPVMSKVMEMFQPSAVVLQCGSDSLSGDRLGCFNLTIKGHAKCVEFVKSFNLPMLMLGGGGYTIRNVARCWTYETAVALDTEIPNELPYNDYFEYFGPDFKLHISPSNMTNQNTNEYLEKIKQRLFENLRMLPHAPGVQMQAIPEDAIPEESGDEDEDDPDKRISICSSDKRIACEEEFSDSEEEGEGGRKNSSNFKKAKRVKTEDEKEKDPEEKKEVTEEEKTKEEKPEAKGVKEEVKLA
T1 sequence (Q9UBN7 whole entry, looked up): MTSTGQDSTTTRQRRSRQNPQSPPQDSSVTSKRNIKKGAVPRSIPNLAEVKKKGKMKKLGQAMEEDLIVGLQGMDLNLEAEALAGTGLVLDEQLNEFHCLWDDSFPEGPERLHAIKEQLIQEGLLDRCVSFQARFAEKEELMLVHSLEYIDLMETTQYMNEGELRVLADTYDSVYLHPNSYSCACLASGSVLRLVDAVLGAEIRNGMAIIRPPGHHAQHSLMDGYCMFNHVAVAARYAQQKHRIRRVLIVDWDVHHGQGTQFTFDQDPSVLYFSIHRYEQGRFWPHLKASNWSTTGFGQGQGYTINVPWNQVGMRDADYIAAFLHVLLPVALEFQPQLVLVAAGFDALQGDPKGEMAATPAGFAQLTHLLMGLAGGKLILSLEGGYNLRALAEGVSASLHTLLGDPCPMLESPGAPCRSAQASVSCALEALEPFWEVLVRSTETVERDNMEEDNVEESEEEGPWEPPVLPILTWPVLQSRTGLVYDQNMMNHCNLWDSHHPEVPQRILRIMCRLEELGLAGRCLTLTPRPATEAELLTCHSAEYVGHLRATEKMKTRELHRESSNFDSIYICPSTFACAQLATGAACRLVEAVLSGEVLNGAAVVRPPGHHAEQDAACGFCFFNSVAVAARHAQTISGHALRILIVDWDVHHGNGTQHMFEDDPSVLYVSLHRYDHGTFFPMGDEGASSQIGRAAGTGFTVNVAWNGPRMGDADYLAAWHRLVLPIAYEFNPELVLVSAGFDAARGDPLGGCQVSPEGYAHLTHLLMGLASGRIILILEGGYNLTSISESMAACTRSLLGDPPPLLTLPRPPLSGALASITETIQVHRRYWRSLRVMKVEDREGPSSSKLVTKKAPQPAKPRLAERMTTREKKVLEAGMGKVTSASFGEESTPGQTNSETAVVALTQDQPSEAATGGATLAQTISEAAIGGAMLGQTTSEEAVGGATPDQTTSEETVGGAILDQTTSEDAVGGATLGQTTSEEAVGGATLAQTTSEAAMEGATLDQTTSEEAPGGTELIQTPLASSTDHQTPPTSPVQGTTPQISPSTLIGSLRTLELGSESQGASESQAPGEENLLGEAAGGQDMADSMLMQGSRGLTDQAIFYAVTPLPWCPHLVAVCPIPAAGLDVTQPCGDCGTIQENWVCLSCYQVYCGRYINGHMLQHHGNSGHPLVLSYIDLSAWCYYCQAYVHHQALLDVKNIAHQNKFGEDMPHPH

[5] = test system: CAL-27; experiment: Potentiation of 0.316 uM cisplatin-induced cytotoxicity against human CAL27 cells assessed as decrease in cell viability by measuring combination index at 400 uM preincubated for 48 hrs followed by cisplatin treatment measured after 72 hrs by MTT assay; type: functional; conditions: in the assay text read “at 400 nM” for “at 400 uM”; how it was run: as §1
[6] = test system: CAL-27; experiment: Potentiation of 0.5 uM cisplatin-induced cytotoxicity against human CAL27 cells assessed as decrease in cell viability by measuring combination index at 400 uM preincubated for 48 hrs followed by cisplatin treatment measured after 72 hrs by MTT assay; type: functional; conditions: in the assay text read “at 400 nM” for “at 400 uM”; how it was run: as §1
[7] = test system: CAL-27; experiment: Potentiation of 1 uM cisplatin-induced cytotoxicity against human CAL27 cells assessed as decrease in cell viability by measuring combination index at 200 uM preincubated for 48 hrs followed by cisplatin treatment measured after 72 hrs by MTT assay; type: functional; how it was run: as §1
[8] = test system: CAL-27; experiment: Potentiation of 1 uM cisplatin-induced cytotoxicity against human CAL27 cells assessed as decrease in cell viability by measuring combination index at 300 uM preincubated for 48 hrs followed by cisplatin treatment measured after 72 hrs by MTT assay; type: functional; how it was run: as §2
[9] = test system: CAL-27; experiment: Potentiation of 2 uM cisplatin-induced cytotoxicity against human CAL27 cells assessed as decrease in cell viability by measuring combination index at 300 uM preincubated for 48 hrs followed by cisplatin treatment measured after 72 hrs by MTT assay; type: functional; conditions: in the assay text read “at 300 nM” for “at 300 uM”; how it was run: as §2
[10] = test system: CAL-27; experiment: Potentiation of 2 uM cisplatin-induced cytotoxicity against human CAL27 cells assessed as decrease in cell viability by measuring combination index at 400 uM preincubated for 48 hrs followed by cisplatin treatment measured after 72 hrs by MTT assay; type: functional; conditions: in the assay text read “at 400 nM” for “at 400 uM”; how it was run: as §2
[11] = test system: CAL-27; experiment: Potentiation of 5 uM cisplatin-induced cytotoxicity against human CAL27 cells assessed as decrease in cell viability by measuring combination index at 200 uM preincubated for 48 hrs followed by cisplatin treatment measured after 72 hrs by MTT assay; type: functional; conditions: in the assay text read “at 200 nM” for “at 200 uM”; how it was run: as §2
[12] = test system: CAL-27; experiment: Potentiation of 5 uM cisplatin-induced cytotoxicity against human CAL27 cells assessed as decrease in cell viability by measuring combination index at 400 uM preincubated for 48 hrs followed by cisplatin treatment measured after 72 hrs by MTT assay; type: functional; conditions: in the assay text read “at 400 nM” for “at 400 uM”; how it was run: as §2
[13] = biological target: T1, Histone deacetylase 1/6 (Homo sapiens); experiment: Inhibition of HDAC1/HDAC6 in human Cal27CisR cells assessed as potentiation of 3.16 uM cisplatin-induced cytotoxicity by measuring combination index at 400 uM preincubated for 48 hrs followed by cisplatin treatment measured after 72 hrs by MTT assay; type: cell-based; how it was run: as §1
[14] = biological target: T1, Histone deacetylase 1/6 (Homo sapiens); experiment: Inhibition of HDAC1/HDAC6 in human Cal27CisR cells assessed as potentiation of 10 uM cisplatin-induced cytotoxicity by measuring combination index at 100 uM preincubated for 48 hrs followed by cisplatin treatment measured after 72 hrs by MTT assay; type: cell-based
How it was run: (§3)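 Cal27CisR cells preincubated 48 h with the HDAC inhibitor, then exposed to cisplatin for 72 h. Viability read by MTT. Combination index calculated by the Chou–Talalay method: CI > 1 antagonism, CI = 1 additive, CI < 0.9 synergism. Points with fraction affected below 0.20 are flagged. Values are the mean of three experiments.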

[15] = biological target: T1, Histone deacetylase 1/6 (Homo sapiens); experiment: Inhibition of HDAC1/HDAC6 in human Cal27CisR cells assessed as potentiation of 10 uM cisplatin-induced cytotoxicity by measuring combination index at 200 uM preincubated for 48 hrs followed by cisplatin treatment measured after 72 hrs by MTT assay; type: cell-based; how it was run: as §3
[16] = biological target: T1, Histone deacetylase 1/6 (Homo sapiens); experiment: Inhibition of HDAC1/HDAC6 in human Cal27CisR cells assessed as potentiation of 10 uM cisplatin-induced cytotoxicity by measuring combination index at 300 uM preincubated for 48 hrs followed by cisplatin treatment measured after 72 hrs by MTT assay; type: cell-based; how it was run: as §3
[17] = biological target: T1, Histone deacetylase 1/6 (Homo sapiens); experiment: Inhibition of HDAC1/HDAC6 in human Cal27CisR cells assessed as potentiation of cisplatin-induced apoptosis at 0.5 uM preincubated for 48 hrs followed by cisplatin treatment for 6 hrs measured after 24 hrs by propidium iodide dye-based flow cytometry (reference value: 20.3%); type: cell-based; design: scale not given: the % may be the effect or the level left
[18] = biological target: T1, Histone deacetylase 1/6 (Homo sapiens); experiment: Inhibition of HDAC1/HDAC6 in human Cal27CisR cells assessed as potentiation of 1 uM cisplatin-induced cytotoxicity by measuring combination index at 400 nM preincubated for 48 hrs followed by cisplatin treatment measured after 72 hrs by MTT assay
[19] = biological target: T1, Histone deacetylase 1/6 (Homo sapiens); experiment: Inhibition of HDAC1/HDAC6 in human Cal27CisR cells assessed as potentiation of 5 uM cisplatin-induced cytotoxicity by measuring combination index at 200 nM preincubated for 48 hrs followed by cisplatin treatment measured after 72 hrs by MTT assay
[20] = biological target: T1, Histone deacetylase 1/6 (Homo sapiens); experiment: Inhibition of HDAC1/HDAC6 in human Cal27CisR cells assessed as potentiation of 20 uM cisplatin-induced cytotoxicity by measuring combination index at 200 nM preincubated for 48 hrs followed by cisplatin treatment measured after 72 hrs by MTT assay

Row | SMILES | CI [1] | CI [2] | CI [3] | CI [4] | CI [5] | CI [6] | CI [7] | CI [8] | CI [9] | CI [10] | CI [11] | CI [12] | CI [13] | CI [14] | CI [15] | CI [16] | Activity [17] | CI [18] | CI [19] | CI [20]
1 | COc1cc(NC(=O)NOCCCCCC(=O)NO)c2ncccc2c1 | 0.79 | <0.2 | 0.43 | < 0.2 |  |  |  |  |  |  |  |  |  |  |  |  |  |  |  | 
2 | COc1cc(NC(=O)NOCCCCCC(=O)NO)c2nccc(C)c2c1 | 0.93 | 0.56 | 0.38 | 0.71 | <0.2 | 0.91 | 0.76 | 0.44 | 0.31 | 0.27 | 0.29 | 0.29 | < 0.2 | < 0.2 | 0.48 | 0.43 | 59.7% | < 0.2 | < 0.2 | 0.33
3 | COc1cc(NC(=O)NOCCCCCC(=O)NO)c2nc(OC)cc(C)c2c1 | 0.71 | 0.84 | 0.66 | 0.26 | 0.97 | 0.75 | 0.82 | 0.64 | 0.38 | 0.38 | 0.22 | 0.36 | 0.3 | 0.41 | 0.21 | 0.18 | 59.7% | < 0.2 | 0.38 | 0.19
